Here are results for 25 molecules from ChEMBL document CHEMBL1145996 (J Med Chem, 2003).

pIC50: −log10 of the molar value.

The test system of the assay is Leishmania donovani. The assay can be described thus: Antileishmanial activity of compound against leishmania donovani was determined in luciferase assay. The class given is functional, organism-based. The procedure, abridged: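 Transgenic Leishmania donovani promastigotes expressing firefly luciferase, 2×10^6 cell/mL, exposed to compound dilutions in 96-well plates at 26°C for 72 h; growth read by luciferase luminescence (Steady Glo). At least six concentrations, each in duplicate; mean values used for growth inhibition curves and IC50. Pentamidine and amphotericin B as standards.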
By pIC50 is commonly meant the IC50 on a negative log10 scale, so that one unit is a factor of ten. For the molecule `C[C@@H]1CC[C@H]2CC(=O)O[C@@H]3O[C@@]4(C)CCC1[C@@]23OO4` (stereo not given in full), the pIC50 is 3.62. The value for `C[C@@H]1CC[C@H]2CC(=O)N(CCc3ccccc3)[C@@H]3O[C@@]4(C)CC[C@@H]1[C@@]23OO4` was 4.49. Next, `C[C@@H]1CC[C@H]2[C@@H](CCCC(F)(F)F)C(O)O[C@@H]3O[C@@]4(C)CC[C@@H]1[C@]32OO4` (stereo not given in full): 4.58. The value for `CCCC[C@H]1C(=O)O[C@@H]2O[C@@]3(CC)CCC4[C@H](C)CC[C@@H]1[C@]42OO3` (stereo not given in full) was 4.45; that for `C[C@@H]1CC[C@H]2[C@@H](C)C(=O)O[C@@H]3OC(C)(C)OO[C@@]32[C@H]1C` was 3.80; that for `C[C@@H]1CC[C@H]2[C@@H](C)C(=O)O[C@@H]3O[C@@]4(C)CC[C@@H]1[C@]32OO4` [ARTEMISININ] was 3.91.

The molecule `CCCC[C@@]12CC[C@H]3[C@H](C)CC[C@H]4CCO[C@H](O1)[C@]43OO2` showed a pIC50 of 3.82.

Take `CCCCN1C(=O)C[C@@H]2CC[C@@H](C)[C@@H]3CC[C@@]4(C)OO[C@@]23[C@H]1O4`: the pIC50 was 4.35. Next, `C[C@@H]1CC[C@H]2[C@@H](Cc3ccccc3)C(=O)O[C@@H]3O[C@@]4(C)CCC1[C@]32OO4` (stereo not given in full): 4.82; `C[C@@H]1CC[C@H]2[C@@H](CCCc3cc(F)cc(F)c3)CO[C@@H]3O[C@@]4(C)CC[C@@H]1[C@]32OO4`: 4.96. `CC(C)CCC[C@H]1C(=O)O[C@@H]2O[C@@]3(C)CCC4[C@H](C)CC[C@@H]1[C@]42OO3` (stereo not given in full) had a pIC50 of 5.07.

The molecule `CCCC[C@H]1C(O)O[C@@H]2O[C@@]3(C)CC[C@H]4[C@H](C)CC[C@@H]1[C@@]24OO3` (stereo not given in full) showed a negative-log IC50 (pIC50) of 3.42. On to `C[C@@H]1CC[C@H]2[C@@H](CCCc3cc(F)cc(F)c3)C(=O)O[C@@H]3O[C@@]4(C)CCC1[C@]32OO4` (stereo not given in full), for which the negative-log IC50 (pIC50) is 4.30. The value for `C[C@@H]1CC[C@H]2[C@@H](CCCc3ccc(Cl)c(Cl)c3)CO[C@@H]3O[C@@]4(C)CC[C@@H]1[C@]32OO4` was 5.64; that for `CCC[C@@]12CC[C@H]3[C@H](C)CC[C@H]4CCO[C@H](O1)[C@]43OO2` was 4.15; that for `C[C@@H]1CC[C@H]2[C@@H](CCCc3cc(C(F)(F)F)cc(C(F)(F)F)c3)CO[C@@H]3O[C@@]4(C)CC[C@@H]1[C@]32OO4` was 6.52.

Turning to `C[C@@H]1CC[C@H]2CCO[C@@H]3OC4(CCc5ccccc5)CC[C@@H]1[C@@]23OO4` (single isomer, unassigned), the pIC50 was 4.42.

Turning to `C[C@@H]1CC[C@H]2[C@@H](CCCc3ccc(Cl)cc3)C(=O)O[C@@H]3O[C@@]4(C)CCC1[C@]32OO4` (stereo not given in full), the pIC50 is 4.92. The value for `CCC[C@H]1C(=O)O[C@@H]2O[C@@]3(C)CCC4[C@H](C)CC[C@@H]1[C@]42OO3` (stereo not given in full) was 4.77; that for `C[C@@H]1CC[C@H]2C(C)(C)C(=O)O[C@@H]3O[C@@]4(C)CCC1[C@]32OO4` (stereo not given in full) was 3.99; that for `CCCC[C@@]12CCC3[C@H](C)CC[C@H]4CC(=O)O[C@H](O1)[C@@]34OO2` (stereo not given in full) was 3.59.

`CC1(C)OO[C@]23CCCC[C@H]2C(C)(C)C(=O)O[C@@H]3O1` had a pIC50 of 3.69. Next, `CCOC(=O)CCC12CCC3[C@H](C)CC[C@H]4CC(=O)O[C@H](O1)[C@@]34OO2` (single isomer, unassigned): 4.51; `C[C@@H]1CC[C@H]2CC(=O)O[C@@H]3OC4(CCc5ccccc5)CC[C@@H]1[C@@]23OO4` (single isomer, unassigned): 4.90.

Regarding `C[C@@H]1CC[C@H]2[C@@H](CCCc3cccc(Cl)c3)CO[C@@H]3O[C@@]4(C)CC[C@@H]1[C@]32OO4`, the pIC50 is 5.43.
